Reference: ChEMBL document CHEMBL1157638, “Fluorescent epigenetic small molecule induces expression of the tumor suppressor ras-association domain family 1A and inhibits human prostate xenograft” (J Med Chem, 2010)

Columns and labels:
Assay type in all cases: functional
[1] = tested on: PC-3; test: Growth inhibition of human PC3 cells assessed as cell growth at 1 nM relative to untreated control; settings: read-out: Activity
[2] = tested on: MCF7; test: Growth inhibition of human MCF7 cells assessed as cell growth at 10 uM relative to untreated control; settings: read-out: Activity
[3] = tested on: KM12; test: Growth inhibition of human KM12 cells assessed as cell growth at 10 nM relative to untreated control; settings: read-out: Activity
[4] = tested on: MDA-MB-231; test: Growth inhibition of human MDA-MB-231 cells
[5] = tested on: NCI-H460; test: Growth inhibition of human NCI-H460 cells assessed as cell growth at 1 nM relative to untreated control; settings: read-out: Activity
[6] = tested on: SN12C; test: Growth inhibition of human SN12C cells assessed as cell growth at 1 nM relative to untreated control; settings: read-out: Activity
[7] = tested on: OVCAR-4; test: Growth inhibition of human OVCAR4 cells assessed as cell growth at 10 nM relative to untreated control; settings: read-out: Activity
[8] = tested on: A498; test: Growth inhibition of human A498 cells assessed as cell growth at 10 uM relative to untreated control; settings: read-out: Activity
[9] = tested on: Malme-3M; test: Growth inhibition of human MALME-3M cells assessed as cell growth at 10 nM relative to untreated control; settings: read-out: Activity
[10] = tested on: MDA-MB-435; test: Growth inhibition of human MDA-MB-435 cells assessed as cell growth at 100 nM relative to untreated control; settings: read-out: Activity
[11] = tested on: UACC-62; test: Growth inhibition of human UACC62 cells
[12] = tested on: EKVX; test: Growth inhibition of human EKVX cells assessed as cell growth at 100 nM relative to untreated control; settings: read-out: Activity
Method in brief: (§1)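 Run externally at the National Cancer Institute as a 59-cell-line panel screen, with concentrations up to 100 μM. Growth was scored relative to control, where negative growth or total cell kill was possible. Data are in the Supporting Information.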

[13] = tested on: TK-10; test: Growth inhibition of human TK10 cells
[14] = tested on: OVCAR-3; test: Growth inhibition of human OVCAR-3 cells; settings: read-out: LC50 (the source's name)
[15] = tested on: UACC-257; test: Growth inhibition of human UACC257 cells assessed as cell growth at 1 uM relative to untreated control; settings: read-out: Activity
[16] = tested on: NCI-H226; test: Growth inhibition of human NCI-H226 cells assessed as cell growth at 1 uM relative to untreated control; settings: read-out: Activity
[17] = tested on: SNB-19; test: Growth inhibition of human SNB19 cells assessed as cell growth at 100 nM relative to untreated control; settings: read-out: Activity
[18] = tested on: SK-OV-3; test: Growth inhibition of human SKOV3 cells assessed as cell growth at 1 nM relative to untreated control; settings: read-out: Activity
[19] = tested on: HCT-116; test: Growth inhibition of human HCT116 cells; method in brief: as §1
[20] = tested on: A498; test: Growth inhibition of human A498 cells assessed as cell growth at 10 nM relative to untreated control; settings: read-out: Activity
[21] = tested on: OVCAR-5; test: Growth inhibition of human OVCAR5 cells assessed as cell growth at 10 uM relative to untreated control; settings: read-out: Activity
[22] = tested on: HOP-92; test: Growth inhibition of human HOP92 cells assessed as cell growth at 100 nM relative to untreated control; settings: read-out: Activity; method in brief: as §1
[23] = tested on: NCI-H226; test: Growth inhibition of human NCI-H226 cells assessed as cell growth at 100 nM relative to untreated control; settings: read-out: Activity
[24] = tested on: SK-MEL-2; test: Growth inhibition of human SK-MEL-2 cells assessed as cell growth at 10 nM relative to untreated control; settings: read-out: Activity
[25] = tested on: M14; test: Growth inhibition of human M14 cells assessed as cell growth at 10 uM relative to untreated control; settings: read-out: Activity
[26] = tested on: DU-145; test: Growth inhibition of human DU145 cells assessed as cell growth at 1 uM relative to untreated control; settings: read-out: Activity; method in brief: as §1
[27] = tested on: CCRF-CEM; test: Growth inhibition of human CCRF-CEM cells assessed as cell growth at 10 nM relative to untreated control; settings: read-out: Activity
[28] = tested on: PC-3; test: Growth inhibition of human PC3 cells assessed as cell growth at 100 nM relative to untreated control; settings: read-out: Activity
[29] = tested on: KM12; test: Growth inhibition of human KM12 cells assessed as cell growth at 100 nM relative to untreated control; settings: read-out: Activity
[30] = Growth inhibition of human Hs 578T cells assessed as cell growth at 1 nM relative to untreated control; settings: read-out: Activity
[31] = tested on: SR; test: Growth inhibition of human SR cells assessed as cell growth at 10 nM relative to untreated control; settings: read-out: Activity
[32] = tested on: HCT-15; test: Growth inhibition of human HCT15 cells assessed as cell growth at 100 nM relative to untreated control; settings: read-out: Activity; method in brief: as §1
[33] = tested on: MOLT-4; test: Growth inhibition of human MOLT4 cells
[34] = tested on: PC-3; test: Growth inhibition of human PC3 cells assessed as cell growth at 10 nM relative to untreated control; settings: read-out: Activity
[35] = tested on: OVCAR-8; test: Growth inhibition of human OVCAR8 cells assessed as cell growth at 1 nM relative to untreated control; settings: read-out: Activity
[36] = tested on: SR; test: Growth inhibition of human SR cells assessed as cell growth at 10 uM relative to untreated control; settings: read-out: Activity
[37] = Growth inhibition of human Hs 578T cells assessed as cell growth at 1 uM relative to untreated control; settings: read-out: Activity
[38] = tested on: OVCAR-8; test: Growth inhibition of human OVCAR8 cells assessed as cell growth at 100 nM relative to untreated control; settings: read-out: Activity
[39] = tested on: SW-620; test: Growth inhibition of human SW620 cells assessed as cell growth at 1 uM relative to untreated control; settings: read-out: Activity
[40] = Growth inhibition of human […] cells assessed as cell growth at 1 uM relative to untreated control; settings: read-out: Activity
[41] = tested on: K562; test: Growth inhibition of human K562 cells assessed as cell growth at 1 nM relative to untreated control; settings: read-out: Activity
[42] = tested on: KM12; test: Growth inhibition of human KM12 cells
[43] = tested on: K562; test: Growth inhibition of human K562 cells assessed as cell growth at 10 uM relative to untreated control; settings: read-out: Activity
[44] = Growth inhibition of human Hs 578T cells assessed as cell growth at 100 nM relative to untreated control; settings: read-out: Activity
[45] = tested on: SF-295; test: Growth inhibition of human SF295 cells assessed as cell growth at 100 nM relative to untreated control; settings: read-out: Activity
[46] = tested on: DU-145; test: Growth inhibition of human DU145 cells assessed as cell growth at 10 nM relative to untreated control; settings: read-out: Activity; method in brief: as §1
[47] = tested on: NCI-H322M; test: Growth inhibition of human NCI-H322M cells assessed as cell growth at 10 nM relative to untreated control; settings: read-out: Activity
[48] = tested on: SF-295; test: Growth inhibition of human SF295 cells assessed as cell growth at 1 uM relative to untreated control; settings: read-out: Activity
[49] = tested on: SK-MEL-28; test: Growth inhibition of human SK-MEL-28 cells
[50] = read-out: LC50 (the source's name)

COc1ccc2c(c1)[nH]c1c(C)c(OS(=O)(=O)c3cccc4c(N(C)C)cccc34)ccc12
growth at 0.001 µM [1]: 101%
growth at 10 µM [2]: 8%
growth at 0.01 µM [3]: 102%
GI50 [4]: 9.3 µM
TGI [4]: > 100 µM
CC50 [4, 50]: > 100 µM
growth at 0.001 µM [5]: 102%
growth at 0.001 µM [6]: 96%
growth at 0.01 µM [7]: 92%
growth at 10 µM [8]: -4%
growth at 0.01 µM [9]: 89%
growth at 0.1 µM [10]: 83%
GI50 [11]: 3.39 µM
TGI [11]: > 100 µM
CC50 [11, 50]: > 100 µM
growth at 0.1 µM [12]: 91%
GI50 [13]: 9.19 µM
TGI [13]: > 100 µM
CC50 [13, 50]: > 100 µM
CC50 [14]: > 100 µM
growth at 1 µM [15]: 51%
growth at 1 µM [16]: 51%
growth at 0.1 µM [17]: 88%
growth at 0.001 µM [18]: 103%
GI50 [19]: 4.38 µM
TGI [19]: > 100 µM
CC50 [19, 50]: > 100 µM
growth at 0.01 µM [20]: 83%
growth at 10 µM [21]: 33%
growth at 0.1 µM [22]: 91%
growth at 0.1 µM [23]: 85%
growth at 0.01 µM [24]: 110%
growth at 10 µM [25]: 17%
growth at 1 µM [26]: 7%
growth at 0.01 µM [27]: 92%
growth at 0.1 µM [28]: 96%
growth at 0.1 µM [29]: 97%
growth at 0.001 µM [30]: 105%
growth at 0.01 µM [31]: 91%
growth at 0.1 µM [32]: 92%
GI50 [33]: 4.19 µM
TGI [33]: > 100 µM
CC50 [33, 50]: > 100 µM
growth at 0.01 µM [34]: 100%
growth at 0.001 µM [35]: 107%
growth at 10 µM [36]: 7%
growth at 1 µM [37]: 20%
growth at 0.1 µM [38]: 101%
growth at 1 µM [39]: 24%
growth at 1 µM [40]: 1%
growth at 0.001 µM [41]: 103%
GI50 [42]: 41.5 µM
TGI [42]: > 100 µM
CC50 [42, 50]: > 100 µM
growth at 10 µM [43]: 5%
growth at 0.1 µM [44]: 88%
growth at 0.1 µM [45]: 69%
growth at 0.01 µM [46]: 107%
growth at 0.01 µM [47]: 94%
growth at 1 µM [48]: 15%
GI50 [49]: 50.3 µM
TGI [49]: > 100 µM
CC50 [49, 50]: > 100 µM
